# Tests used:
# [1] = test system: Mus musculus; assay: Toxicity in female BDF1 mouse allografted with mouse L1210 cells assessed as animal survival at 50 mg/kg, ip administered daily for 9 days as Klucel suspension starting 24 hrs after tumor inoculation measured on fifth day; assay type: organism-based; design: dose 50 mg/kg, route intraperitoneal; conditions: in vivo
# Summary of the method: (§1)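 L1210 leukemia passaged as ascitic fluid and inoculated ip. Test agent given ip as a Klucel (hydroxypropylcellulose) suspension, nine daily doses starting 24 h after tumor inoculation. Acute toxicity read as toxicity-day survivors per group (out of 6), recorded on day 5. Animal weight difference T − C was also recorded. Follows NCI screening protocols.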
# [2] = test system: Mus musculus; assay: Toxicity in female BDF1 mouse allografted with mouse L1210 cells assessed as animal survival at 200 mg/kg, ip administered daily for 9 days as Klucel suspension starting 24 hrs after tumor inoculation measured on fifth day; assay type: organism-based; design: dose 200 mg/kg, route intraperitoneal; conditions: in vivo; summary of the method: as §1
# [3] = test system: L1210; assay: Antileukemic activity against mouse L1210 cells allografted in female BDF1 mouse assessed as host mean survival time at 100 mg/kg, ip administered daily for 9 days as Klucel suspension starting 24 hrs after tumor inoculation relative to control; assay type: functional; conditions: route intraperitoneal
# Summary of the method: (§2)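 L1210 leukemia given as an ascitic fluid cell inoculum, ip, to mice of the strain and sex in each line. Test material was given ip for nine daily doses starting 24 h after inoculation, in a Klucel (hydroxypropylcellulose) suspension. Read-out is mean survival time as %T/C versus controls, with >125 taken as significant.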
# [4] = test system: P388; assay: Antitumor activity against mouse P388 cells allografted in female CDF1 mouse assessed as change in body weight at 100 mg/kg, ip administered daily for 9 days as Klucel suspension starting 24 hrs after tumor inoculation; assay type: functional; conditions: route intraperitoneal
# Summary of the method: (§3)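 Ascitic fluid carrying P388 cells was inoculated ip. Compound was given ip in nine daily doses, starting 24 h after inoculation, in Klucel (hydroxypropylcellulose) suspension or in saline with Tween-80. Body-weight difference (treated minus control) was recorded on day 5. Survival was scored as %T/C of median survival time, and 30-day survival counted as cure.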
# [5] = test system: P388; assay: Antitumor activity against mouse P388 cells allografted in female CDF1 mouse assessed as disease cures by measuring 30-days host survival at 25 mg/kg, ip administered daily for 9 days as Klucel suspension starting 24 hrs after tumor inoculation relative to control; assay type: functional; conditions: route intraperitoneal
# Summary of the method: (§4)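 P388 leukemia given as an ascitic fluid cell inoculum, ip, to mice of the strain and sex in each line. Nine daily ip doses were given in a Klucel (hydroxypropylcellulose) suspension, starting 24 h after inoculation. Read-out is median survival time as %T/C, with >125 taken as significant; a "cure" means 30-day survival.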
# [6] = test system: P388; assay: Antitumor activity against mouse P388 cells allografted in female CDF1 mouse assessed as disease cures by measuring 30-days host survival at 200 mg/kg, ip administered daily for 9 days as Klucel suspension starting 24 hrs after tumor inoculation relative to control; assay type: functional; conditions: route intraperitoneal; summary of the method: as §4
# [7] = test system: P388; assay: Antitumor activity against mouse P388 cells allografted in female CDF1 mouse assessed as disease cures by measuring 30-days host survival at 50 mg/kg, ip administered daily for 9 days as Klucel suspension starting 24 hrs after tumor inoculation relative to control; assay type: functional; conditions: route intraperitoneal; summary of the method: as §4
# [8] = test system: L1210; assay: Antileukemic activity against mouse L1210 cells allografted in female BDF1 mouse assessed as change in body weight at 100 mg/kg, ip administered daily for 9 days as Klucel suspension starting 24 hrs after tumor inoculation; assay type: functional; conditions: route intraperitoneal
# Summary of the method: (§5)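 Ascitic fluid carrying L1210 cells was inoculated ip. Compound was given ip as a Klucel (hydroxypropylcellulose) suspension in nine daily doses, starting 24 h after inoculation. Body-weight difference (treated minus control) was recorded on day 5. Survival was scored as %T/C of mean survival time.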
# [9] = test system: L1210; assay: Antileukemic activity against mouse L1210 cells allografted in female BDF1 mouse assessed as host mean survival time at 200 mg/kg, ip administered daily for 9 days as Klucel suspension starting 24 hrs after tumor inoculation relative to control; assay type: functional; conditions: route intraperitoneal; summary of the method: as §2
# [10] = test system: P388; assay: Antitumor activity against mouse P388 cells allografted in female CDF1 mouse assessed as change in body weight at 200 mg/kg, ip administered daily for 9 days as Klucel suspension starting 24 hrs after tumor inoculation; assay type: functional; conditions: route intraperitoneal; summary of the method: as §3
# [11] = test system: Mus musculus; assay: Toxicity in female CDF1 mouse allografted with mouse P388 cells assessed as animal survival at 50 mg/kg, ip administered daily for 9 days as Klucel suspension starting 24 hrs after tumor inoculation; assay type: organism-based; design: dose 50 mg/kg, route intraperitoneal; conditions: in vivo
# Summary of the method: (§6)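 P-388 leukemia ascitic fluid inoculated ip. Compound given ip as a suspension in Klucel (hydroxypropylcellulose), once daily for nine doses beginning 24 h post-inoculation. Acute toxicity assessed as toxicity-day survivors per group. Survival was followed up to 30 days, with 30-day survival counted as "cure". Follows NCI screening protocols.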
# [12] = test system: Mus musculus; assay: Toxicity in female CDF1 mouse allografted with mouse P388 cells assessed as animal survival at 100 mg/kg, ip administered daily for 9 days as Klucel suspension starting 24 hrs after tumor inoculation; assay type: organism-based; design: dose 100 mg/kg, route intraperitoneal; conditions: in vivo; summary of the method: as §6
# [13] = test system: P388; assay: Antitumor activity against mouse P388 cells allografted in female CDF1 mouse assessed as disease cures by measuring 30-days host survival at 12.5 mg/kg, ip administered daily for 9 days as Klucel suspension starting 24 hrs after tumor inoculation relative to control; assay type: functional; conditions: route intraperitoneal; summary of the method: as §4
# [14] = test system: Mus musculus; assay: Toxicity in female CDF1 mouse allografted with mouse P388 cells assessed as animal survival at 25 mg/kg, ip administered daily for 9 days as Klucel suspension starting 24 hrs after tumor inoculation; assay type: organism-based; design: dose 25 mg/kg, route intraperitoneal; conditions: in vivo; summary of the method: as §6
# [15] = test system: P388; assay: Antitumor activity against mouse P388 cells allografted in female CDF1 mouse assessed as change in body weight at 12.5 mg/kg, ip administered daily for 9 days as Klucel suspension starting 24 hrs after tumor inoculation; assay type: functional; conditions: route intraperitoneal; summary of the method: as §3
# [16] = test system: P388; assay: Antitumor activity against mouse P388 cells allografted in female CDF1 mouse assessed as disease cures by measuring 30-days host survival at 100 mg/kg, ip administered daily for 9 days as Klucel suspension starting 24 hrs after tumor inoculation relative to control; assay type: functional; conditions: route intraperitoneal; summary of the method: as §4
# [17] = test system: Mus musculus; assay: Toxicity in female CDF1 mouse allografted with mouse P388 cells assessed as animal survival at 12.5 mg/kg, ip administered daily for 9 days as Klucel suspension starting 24 hrs after tumor inoculation; assay type: organism-based; design: dose 12.5 mg/kg, route intraperitoneal; conditions: in vivo; summary of the method: as §6
# [18] = test system: L1210; assay: Antileukemic activity against mouse L1210 cells allografted in female BDF1 mouse assessed as change in body weight at 50 mg/kg, ip administered daily for 9 days as Klucel suspension starting 24 hrs after tumor inoculation; assay type: functional; conditions: route intraperitoneal; summary of the method: as §5
# [19] = test system: P388; assay: Antitumor activity against mouse P388 cells allografted in female CDF1 mouse assessed as change in body weight at 25 mg/kg, ip administered daily for 9 days as Klucel suspension starting 24 hrs after tumor inoculation; assay type: functional; conditions: route intraperitoneal; summary of the method: as §3
# [20] = Cytotoxicity against human 9KB cells treated as ethanol solution; assay type: functional; conditions: read-out: ED50 (the source's name)
# Summary of the method: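 Compound applied as an ethanol solution; activity read out as ED50 under the general screening protocol.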
# [21] = test system: P388; assay: Antitumor activity against mouse P388 cells allografted in female CDF1 mouse assessed as change in body weight at 50 mg/kg, ip administered daily for 9 days as Klucel suspension starting 24 hrs after tumor inoculation; assay type: functional; conditions: route intraperitoneal; summary of the method: as §3
# [22] = test system: L1210; assay: Antileukemic activity against mouse L1210 cells allografted in female BDF1 mouse assessed as change in body weight at 200 mg/kg, ip administered daily for 9 days as Klucel suspension starting 24 hrs after tumor inoculation; assay type: functional; conditions: route intraperitoneal; summary of the method: as §5
# [23] = test system: L1210; assay: Antileukemic activity against mouse L1210 cells allografted in female BDF1 mouse assessed as host mean survival time at 50 mg/kg, ip administered daily for 9 days as Klucel suspension starting 24 hrs after tumor inoculation relative to control; assay type: functional; conditions: route intraperitoneal; summary of the method: as §2
compound,measurement,setting,value
CNC(=O)OCc1c(COC(=O)NC)c(-c2ccc(OC)cc2)n2c1CCC2,Activity,[1],Non-toxic
same,Activity,[2],Non-toxic
same,T/C,[3],117%
same,Activity,[4],-3.7 g
same,T/C,[5],132%
same,T/C,[6],55%
same,T/C,[7],131%
same,Activity,[8],-4.8 g
same,T/C,[9],98%
same,Activity,[10],-3.6 g
same,Activity,[11],Non-toxic
same,Activity,[12],Non-toxic
same,T/C,[13],132%
same,Activity,[14],Non-toxic
same,Activity,[15],-3.2 g
same,T/C,[16],129%
same,Activity,[17],Non-toxic
same,Activity,[18],-2.3 g
same,Activity,[19],-3.3 g
same,EC50,[20],21 µg/mL
same,Activity,[21],-4 g
same,Activity,[22],-5 g
same,T/C,[23],109%
